According to ChEMBL document CHEMBL3124885, “Discovery of 7-tetrahydropyran-2-yl chromans: β-site amyloid precursor protein cleaving enzyme 1 (BACE1) inhibitors that reduce amyloid β-protein (Aβ) in the central nervous system” (J Med Chem, 2014):

Legend:
[1] = Oral bioavailability in CD-1 mouse at 10 mg/kg; type: ADME, organism-based; conditions: in vivo
[2] = Clearance in CD-1 mouse liver microsomes at 1 uM after 20 mins by LC-MS/MS analysis in presence of NADPH; type: ADME, Microsome
Summary of the method: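 Compound at 1 μM incubated with mouse liver microsomes for 20 min at 37 °C with NADPH.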

Brain [3] = assay: Fraction unbound in CD-1 mouse brain at 10 mg/kg, po measured at 4 hrs; type: ADME, organism-based; set-up: dose 10 mg/kg, route oral; conditions: in vivo
Summary of the method: (§1)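 Male CD-1 mice, 3 per cohort, dosed 10 mg/kg orally; brains harvested at 1 and 4 h.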

Mus musculus = assay: Hepatic clearance in CD-1 mouse at 3 mg/kg, iv; type: ADME, organism-based, Liver; set-up: dose 3 mg/kg, route intravenous; conditions: in vivo
Summary of the method: (§2)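 Male CD-1 mice, 3 per cohort, dosed 3 mg/kg iv and 10 mg/kg po; plasma drawn at 1 and 4 h, brains harvested from oral groups only. Formulations varied by compound: 40% PEG 400/10% EtOH/50% H₂O; 30% captisol in H₂O; iv 50 mM citrate in saline (pH 4); po 1% CMC/0.5% Tween/5 mM citrate in H₂O.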

Plasma [4] = assay: Unbound plasma concentration in CD-1 mouse at 3 mg/kg, iv and 10 mg/kg, po measured at 1 hr; type: ADME, organism-based; conditions: in vivo; summary of the method: as §2
Brain [5] = assay: Fraction unbound in CD-1 mouse brain at 10 mg/kg, po measured at 1 hr; type: ADME, organism-based; set-up: dose 10 mg/kg, route oral; conditions: in vivo; summary of the method: as §1
[6] = Ratio of unbound drug level in brain to plasma in CD-1 mouse measured at 4 hrs; type: ADME; conditions: for Kp uu at 4 h: CD-1, mouse, read-out: K(p,uu,brain)
Summary of the method: (§3)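 Male CD-1 mice given 10 mg/kg po, 3 per cohort; plasma and brain collected at 1 and 4 h. Free brain/plasma ratio from unbound concentrations; coverage ratio = free brain concentration divided by HEK293 Aβ₁₋₄₀ cell IC50.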

[7] = Ratio of unbound drug level in brain to plasma in CD-1 mouse measured at 1 hr; type: ADME; conditions: for Kp uu at 1 h: CD-1, mouse, read-out: K(p,uu,brain); summary of the method: as §3
Plasma [8] = assay: Unbound plasma concentration in CD-1 mouse at 3 mg/kg, iv and 10 mg/kg, po measured at 4 hrs; type: ADME, organism-based; conditions: in vivo; summary of the method: as §2
[9] = Fraction unbound in Hartley guinea pig brain at 60 mg/kg, po measured at 3 hrs; type: ADME, organism-based, Cavia porcellus; set-up: dose 60 mg/kg, route oral; conditions: in vivo
[10] = Unbound plasma concentration in Hartley guinea pig at 60 mg/kg, po measured at 5 hrs; type: ADME, organism-based, Cavia porcellus; set-up: dose 60 mg/kg, route oral; conditions: in vivo
Summary of the method: (§4)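 Male Hartley guinea pigs were dosed orally at 30, 60 or 100 mg/kg, with six or eight animals per cohort. The vehicle was either a suspension in 1% CMC/0.5% Tween/5 mM citrate in H₂O or a 40/10/50 PEG/EtOH/H₂O solution, depending on compound. Unbound plasma concentration was sampled at 1–12 h post-dose alongside brain, CSF and CSF Aβ₁₋₄₀.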

[11] = Drug uptake in Hartley guinea pig CSF at 60 mg/kg, po measured at 5 hrs; type: ADME, organism-based, Cavia porcellus, Cerebrospinal fluid; set-up: dose 60 mg/kg, route oral; conditions: read-out: Drug uptake
Summary of the method: (§5)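 Male Hartley guinea pigs, oral dosing (CMC/Tween/citrate suspension or PEG/EtOH/H₂O solution), six or eight animals per cohort; CSF drug concentration (nM) measured at each time point.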

[12] = Ratio of unbound drug level in brain to plasma in Hartley guinea pig at 60 mg/kg, po measured at 3 hrs; type: ADME, organism-based, Cavia porcellus; set-up: dose 60 mg/kg, route oral; conditions: brain and plasma (unbound), read-out: K(p,uu,brain)
Summary of the method: (§6)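 Male Hartley guinea pigs given single oral doses of 30, 60 or 100 mg/kg in 1% CMC/0.5% Tween/5 mM citrate in H₂O, 6–8 animals per cohort. Plasma, brain and CSF sampled at 1–12 h; free brain to free plasma ratio computed.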

[13] = Unbound plasma concentration in Hartley guinea pig at 60 mg/kg, po measured at 3 hrs; type: ADME, organism-based, Cavia porcellus; set-up: dose 60 mg/kg, route oral; conditions: in vivo; summary of the method: as §4
[14] = Drug uptake in Hartley guinea pig CSF at 60 mg/kg, po measured at 3 hrs; type: ADME, organism-based, Cavia porcellus, Cerebrospinal fluid; set-up: dose 60 mg/kg, route oral; conditions: read-out: Drug uptake; summary of the method: as §5
[15] = Ratio of unbound drug level in brain to plasma in Hartley guinea pig at 60 mg/kg, po measured at 5 hrs; type: ADME, organism-based, Cavia porcellus; set-up: dose 60 mg/kg, route oral; conditions: brain and plasma (unbound), read-out: K(p,uu,brain); summary of the method: as §6
[16] = Fraction unbound in Hartley guinea pig brain at 60 mg/kg, po measured at 5 hrs; type: ADME, organism-based, Cavia porcellus; set-up: dose 60 mg/kg, route oral; conditions: in vivo
[17] = Dissociation constant, pKa of the compound by parallel capillary electrophoresis method; type: physicochemical
Summary of the method: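 pKa determined by a 24-point parallel capillary electrophoresis method, quantitation by UV absorbance at 229 nm.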

SMILES	bioavailability [1] [%]	CLhep predicted at 1 µM [2] [mL/min/kg]	Drug uptake(free) (Brain [3]) [nM]	CLH (Mus musculus) [mL/min/kg]	Cp(f) (Plasma [4]) [nM]	Drug uptake(free) (Brain [5]) [nM]	Kp uu at 4 h [6]	Kp uu at 1 h [7]	Cp(f) (Plasma [8]) [nM]	further results
CN1C(=O)[C@]2(N=C1N)c1cc(-c3cccnc3F)ccc1O[C@H]1CCOC[C@@]12C (racemic)	15	55	3.7	51	53	1.9	0.15	0.036	25	
CN1C(=O)[C@]2(N=C1N)c1cc(-c3cccc(OC(F)F)c3)c(F)cc1O[C@H]1CCOC[C@@H]12 (racemic)		21								
C[C@]12CCOC[C@@H]1[C@]1(COC(N)=N1)c1cc(-c3cncc(Cl)c3)ccc1O2 (racemic)	76	60	5.8	34	220	18	0.048	0.082	120	
CN1C(=O)[C@]2(N=C1N)c1cc(-c3cccc(C#N)c3)ccc1O[C@H]1CCOC[C@@H]12										Drug uptake(free) [9]: 12 nM; Cp(f) [10]: 79 nM; concentration at 5 h [11]: 40 nM; Kp uu at 3 h [12]: 0.046; Cp(f) [13]: 260 nM; concentration at 3 h [14]: 90 nM; Kp uu at 5 h [15]: 0.085; Drug uptake(free) [16]: 6.7 nM
C[C@]12CCOC[C@@H]1[C@]1(COC(N)=N1)c1cc(-c3cncc(Cl)c3)c(F)cc1O2 (racemic)		65								
C[C@H]1OCC[C@H]2Oc3ccc(-c4cccnc4F)cc3[C@@]3(COC(N)=N3)[C@H]12 (racemic)										pKa [17]: 6.4
CN1C(=O)[C@]2(N=C1N)c1cc(-c3cccc(C#N)c3)ccc1O[C@H]1CCOC[C@@H]12 (racemic)	103	17	4.3	35	210	3	0.025	0.014	170	
CN1C(=O)[C@]2(N=C1N)c1cc(-c3cc(F)cc(Cl)c3)ccc1O[C@H]1CCOC[C@@H]12 (racemic)	67	32	0.49	22	8.7	0.28	0.029	0.032	17	
CN1C(=O)[C@]2(N=C1N)c1cc(-c3cccnc3F)ccc1O[C@H]1CCOC[C@@H]12 (racemic)		46	8.4	70	320	11			75	K(p,uu,brain) ([6]; mouse, 4 h): 0.11; K(p,uu,brain) ([7]; mouse, 1 h): 0.034
C[C@]12CCOC[C@@H]1[C@]1(COC(N)=N1)c1cc(-c3cc(F)cc(Cl)c3)ccc1O2	43	57	2.5	48	9.5	7.2	0.68	0.76	3.7	pKa [17]: 6.7
C[C@@]12COCC[C@H]1Oc1ccc(-c3cccnc3F)cc1[C@@]21COC(N)=N1 (racemic)										pKa [17]: 6.4
CN1C(=O)[C@]2(N=C1N)c1cc(-c3cncc(F)c3)ccc1O[C@H]1CCOC[C@@H]12 (racemic)	38	45	< 2.3	140	160	4.4	< 0.14	0.028	17	
CN1C(=O)[C@]2(N=C1N)c1cc(-c3cncc(Cl)c3)ccc1O[C@H]1CCOC[C@@H]12 (racemic)	19	54	< 0.8	110	26	1	< 0.11	0.038	7.5	
CN1C(=O)[C@]2(N=C1N)c1cc(-c3cccnc3F)c(F)cc1O[C@H]1CCOC[C@@H]12 (racemic)		40								
C[C@H]1OCC[C@H]2Oc3ccc(-c4cccnc4F)cc3[C@]3(N=C(N)N(C)C3=O)[C@H]12 (racemic)	75	51	< 0.75	72	260	7.1	< 0.012	0.027	63	
C[C@]12CCOC[C@@H]1[C@]1(COC(N)=N1)c1cc(-c3cccnc3F)c(F)cc1O2 (racemic)		84								
C[C@]12CCOC[C@@H]1[C@]1(COC(N)=N1)c1cc(-c3cccnc3F)ccc1O2 (racemic)		61								
